Assay results from different studies.
Target: Serine/threonine-protein kinase SBK1 (SBK1, Homo sapiens, UniProt Q52WX2)

FC(F)(F)Oc1cccc(-c2cnc3ccc(-c4ccncc4)nn23)c1  remaining binding (binding; competition with immobilised ligand; 5 µM): 85%
Cc1cc(-n2nc(Cc3cc(F)cc(C(F)(F)F)c3)nc2C)ccc1C(N)=O  remaining binding (cell-free assay; competition with immobilised ligand; 1 µM): 98%
CNC(=O)[C@@H]1CC[C@@H](n2c(-c3ccc4cnccc4c3)nc3ccc(C(=O)NCc4cccc(C(N)=O)c4)cc32)C1  remaining binding (binding; competition with immobilised ligand; 1 µM): 100%
CCCCN(CCCC)C(=O)CN1C[C@H](c2cc(OC)c3c(c2)OCO3)[C@@H](C(=O)O)[C@@H]1CC(C)(C)CCC  remaining binding (cell-free assay; competition with immobilised ligand; 1 µM): 76.5%
O=C(c1ccc(Nc2nccc(-c3cc4ccccc4s3)n2)cc1)N1CCC(N2CCCC2)CC1  remaining binding (binding; competition with immobilised ligand; 1 µM): 88%
c1cnn2ncc(-c3ccnc(N4CCC45COC5)n3)c2c1  remaining binding (binding; 1 µM): 65%
C=CC(=O)N1CCC(C(=O)NCC(=O)N2CCN(c3nc(-c4cnc(N)nc4C(F)F)nc(N4CCOCC4)n3)CC2)CC1  remaining binding (binding; competition with immobilised ligand; 1 µM): 100%
CC(=O)c1c(NS(C)(=O)=O)c2cc(-c3ccc(Cl)cc3)c(-c3ccc(Cl)cc3Cl)nc2n(C)c1=O  remaining binding (cell-free assay; competition with immobilised ligand; 1 µM): 77%
COc1cnc(Nc2cccc(S(N)(=O)=O)c2)nc1N1CCN(c2ccccc2)C(=O)C1  remaining binding (binding; competition with immobilised ligand; 1 µM): 61%
O=C(c1ccc(Nc2ncc(Cl)c(-c3ccc(Cl)s3)n2)cc1)N1CCC(N2CCCC2)CC1  remaining binding (binding; competition with immobilised ligand; 1 µM): 48%
Cc1c[nH]c2nccc(Oc3c(F)cc(Nc4cc(Cl)nc(N)n4)cc3F)c12  remaining binding (cell-free assay; competition with immobilised ligand; 0.1 µM): 94%
c1cncc(-c2cccc(Nc3nccc(NC4CCCCC4)n3)c2)c1  remaining binding (binding; competition with immobilised ligand; 10 µM): 66%
CN(C)c1nccc(-c2cnn3ncccc23)n1  remaining binding (binding; 1 µM): 100%
O=C(NCC1CCOCC1)c1n[nH]cc1NC(=O)c1c(F)cccc1F  remaining binding (binding; competition with immobilised ligand; 1 µM): 70%
N[C@@H]1CCN(c2nccc(-c3cnn4ncccc34)n2)C1  remaining binding (binding; 1 µM): 94%
O=S(=O)(NC1CCC(c2cc(F)ccc2F)(S(=O)(=O)c2ccc(Cl)cc2)CC1)C(F)(F)F (stereo not shown)  remaining binding (cell-free assay; competition with immobilised ligand; 1 µM): 75%
C[C@@H]1CCN(c2nccc(-c3cnn4ncccc34)n2)C1  remaining binding (binding; 1 µM): 85%
C[C@H](c1cccc(C#N)c1)n1cc(Cl)cc(C(N)=O)c1=N  remaining binding (cell-free assay; competition with immobilised ligand; 1 µM): 83%
CN(C)c1ncc(F)c(-c2cnn3ncccc23)n1  remaining binding (binding; 1 µM): 66%
O=C(NCc1ncc(C(F)(F)F)cc1Cl)c1ccc2c(c1)C1(CCS(=O)(=O)CC1)[C@H](C1CC1)N2S(=O)(=O)c1ccc(F)cc1  remaining binding (cell-free assay; competition with immobilised ligand; 1 µM): 97%
O=C(c1ccc(Nc2ncc(Cl)c(-c3cc4ccccc4s3)n2)cc1)N1CCC(N2CCCC2)CC1  remaining binding (binding; competition with immobilised ligand; 1 µM): 52%
CC1CCCN1c1nccc(-c2cnn3ncccc23)n1 (stereo not shown)  remaining binding (binding; 1 µM): 100%
